The record followed here is ChEMBL document CHEMBL3526048, “In vitro metabolism of rivoglitazone, a novel peroxisome proliferator-activated receptor γ agonist, in rat, monkey, and human liver microsomes and freshly isolated hepatocytes” (Drug Metab Dispos, 2011).

The structures appear in SMILES notation.

One data set deals with Liver microsome. Put plainly: Drug metabolism in human liver microsomes assessed as formation of 2-hydroxy-3-(4-((6-methoxy-1-methyl-1H-benzo[d]imidazol-2-yl)methoxy)phenyl)propanamide at 20 uM after 2 hrs by radio-HPLC/LC-MS/MS analysis in presence of NADPH-generating system and NADPH-generating system/SAM. Type of data set: ADME. On the technique in general: Microsomes from liver hold many membrane-bound enzymes, among them those of drug oxidation.

Data set [1] is described as follows: Drug metabolism in human hepatocytes assessed as formation of 2-((4-((2,4-dioxothiazolidin-5-yl)methyl)phenoxy)methyl)-1-methyl-1H-benzo[d]imidazol-6-yl hydrogen sulfate at 30 uM after 3 hrs by radio-HPLC/LC-MS/MS analysis. The data set is classed as ADME, cell-based, Hepatocyte.
Data set [2] in a line: Drug metabolism in human hepatocytes assessed as formation of 5-(4-((6-hydroxy-1-methyl-1H-benzo[d]imidazol-2-yl)methoxy)benzyl)thiazolidine-2,4-dione at 30 uM after 3 hrs by radio-HPLC/LC-MS/MS analysis in presence of NADPH-generating system and NADPH-generating system/SAM. Type of data set: ADME, cell-based, Hepatocyte.
The target of another data set is Cytochrome P450 2C9 (Homo sapiens, UniProt P11712). Briefly: Activity of human CYP2C9 expressed in microsomes isolated from baculovirus infected insect cell assessed as enzyme-mediated 2-mercapto-3-(4-((6-methoxy-1-methyl-1H-benzo[d]imidazol-2-yl)methoxy)phenyl)propanamide formation at 20 uM after 2 hrs by radio-HPLC/LC-MS/MS analysis in presence of NADPH-generating system and NADPH-generating system/SAM. Type of data set: ADME.
Chain of Cytochrome P450 2C9 (P11712 whole entry): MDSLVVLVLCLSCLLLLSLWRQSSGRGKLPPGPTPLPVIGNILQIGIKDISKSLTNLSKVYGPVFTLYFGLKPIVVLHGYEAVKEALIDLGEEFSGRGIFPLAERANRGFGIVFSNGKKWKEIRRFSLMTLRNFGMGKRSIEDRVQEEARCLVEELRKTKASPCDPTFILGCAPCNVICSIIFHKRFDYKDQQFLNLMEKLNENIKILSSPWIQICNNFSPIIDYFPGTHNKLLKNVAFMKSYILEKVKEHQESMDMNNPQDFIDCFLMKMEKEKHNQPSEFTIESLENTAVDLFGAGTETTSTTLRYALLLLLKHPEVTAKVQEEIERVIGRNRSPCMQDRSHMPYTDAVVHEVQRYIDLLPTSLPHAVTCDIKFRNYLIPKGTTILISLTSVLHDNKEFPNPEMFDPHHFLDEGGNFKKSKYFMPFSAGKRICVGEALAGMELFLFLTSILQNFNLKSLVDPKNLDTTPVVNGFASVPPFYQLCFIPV

For data set [3], the target named is T1, Cytochrome P450 2C19 (Homo sapiens, UniProt P33261). Briefly: Activity of human CYP2C19 expressed in microsomes isolated from baculovirus infected insect cell assessed as enzyme-mediated 2-mercapto-3-(4-((6-methoxy-1-methyl-1H-benzo[d]imidazol-2-yl)methoxy)phenyl)propanamide formation at 20 uM after 2 hrs by radio-HPLC/LC-MS/MS analysis in presence of NADPH-generating system and NADPH-generating system/SAM. Type of data set: ADME. In a few lines:
(§1)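 Baculovirus/insect-cell microsomes expressing single human CYPs, 1 mg/ml protein, with 50 mM potassium phosphate (pH 7.4) or 100 mM Tris-HCl (pH 7.5). NADPH-generating system: 2 mM NADP⁺, 20 mM glucose 6-phosphate, 2 units/ml G6PDH, 10 mM MgCl₂. [¹⁴C]rivoglitazone at 20 μM, 2 h at 37°C with shaking. Control used insect-cell control supersomes. Stopped with acetonitrile; supernatant concentrated under nitrogen; metabolites analysed by radio-HPLC, LC-MS and LC-MS/MS.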

For a further data set, the target named is Cytochrome P450 2D6 (Homo sapiens, UniProt P10635). Briefly: Activity of human CYP2D6 expressed in microsomes isolated from baculovirus infected insect cell assessed as enzyme-mediated 3-(4-((6-methoxy-1-methyl-1H-benzo[d]imidazol-2-yl)methoxy)phenyl)-2-(methylsulfinyl)propanamide formation at 20 uM after 2 hrs by radio-HPLC/LC-MS/MS analysis in presence of NADPH-generating system/SAM. Type of data set: ADME.
Chain of Cytochrome P450 2D6 (P10635 whole entry): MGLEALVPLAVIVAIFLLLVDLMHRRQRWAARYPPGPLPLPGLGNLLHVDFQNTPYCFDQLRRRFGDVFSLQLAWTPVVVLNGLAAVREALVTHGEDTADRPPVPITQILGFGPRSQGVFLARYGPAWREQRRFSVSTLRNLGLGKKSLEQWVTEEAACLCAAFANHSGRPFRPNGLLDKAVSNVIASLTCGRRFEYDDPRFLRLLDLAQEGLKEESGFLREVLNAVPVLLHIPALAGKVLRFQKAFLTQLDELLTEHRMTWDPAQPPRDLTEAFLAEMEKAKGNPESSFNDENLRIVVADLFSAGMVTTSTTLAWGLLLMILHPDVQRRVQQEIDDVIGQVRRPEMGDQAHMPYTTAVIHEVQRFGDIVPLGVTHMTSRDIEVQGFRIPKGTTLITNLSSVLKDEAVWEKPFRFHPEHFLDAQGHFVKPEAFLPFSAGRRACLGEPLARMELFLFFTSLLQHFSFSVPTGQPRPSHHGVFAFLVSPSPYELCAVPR

For data set [4], the target named is T1, Cytochrome P450 2C19. Briefly: Activity of human CYP2C19 expressed in microsomes isolated from baculovirus infected insect cell assessed as enzyme-mediated 2-((4-((2,4-dioxothiazolidin-5-yl)methyl)phenoxy)methyl)-1-methyl-1H-benzo[d]imidazol-6-yl hydrogen sulfate formation at 20 uM after 2 hrs by radio-HPLC/LC-MS/MS analysis. Type of data set: ADME. The method, boiled down: as §1

The target of data set [5] is T2, UDP-glucuronosyltransferase 1A3 (Homo sapiens, UniProt P35503).
T2 sequence (P35503 whole entry): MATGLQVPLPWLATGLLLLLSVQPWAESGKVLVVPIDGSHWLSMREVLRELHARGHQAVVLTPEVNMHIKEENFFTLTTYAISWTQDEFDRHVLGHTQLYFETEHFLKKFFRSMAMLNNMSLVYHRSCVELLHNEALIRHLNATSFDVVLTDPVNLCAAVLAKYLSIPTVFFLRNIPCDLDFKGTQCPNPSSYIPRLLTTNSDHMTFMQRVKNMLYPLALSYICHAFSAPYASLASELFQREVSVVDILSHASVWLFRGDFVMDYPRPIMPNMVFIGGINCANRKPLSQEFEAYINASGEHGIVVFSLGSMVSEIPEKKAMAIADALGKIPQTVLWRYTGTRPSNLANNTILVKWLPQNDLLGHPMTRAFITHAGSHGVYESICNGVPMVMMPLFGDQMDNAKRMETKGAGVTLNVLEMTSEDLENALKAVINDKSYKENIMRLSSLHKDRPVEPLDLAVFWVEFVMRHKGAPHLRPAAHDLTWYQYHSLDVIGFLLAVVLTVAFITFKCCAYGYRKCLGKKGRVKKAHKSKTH
Briefly: Activity of human UGT1A3 expressed in microsomes isolated from baculovirus infected insect cell assessed as enzyme-mediated 2-amino-3-((1-carboxy-2-(4-((6-methoxy-1-methyl-1H-benzo[d]imidazol-2-yl)methoxy)phenyl)ethyl)disulfanyl)propanoic acid formation at 20 uM after 4 hrs by radio-HPLC/LC-MS/MS analysis in presence of UDPGA and UDPGA/SAM. The data set is classed as ADME. The method, boiled down: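 Alamethicin (50 μg/mg protein, 15 min on ice) pretreated expressed human UGT microsomes (1 mg/ml protein) from baculovirus-infected insect cells. Incubation with [¹⁴C]rivoglitazone (20 μM) in 100 mM Tris-HCl (pH 7.5) with 10 mM MgCl₂, started by 5 mM UDPGA, 4 h at 37°C with shaking. UGT insect-cell control supersomes were run alongside. Acetonitrile stop, concentrated supernatant analysed by radio-HPLC, LC-MS and LC-MS/MS.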

Data set [6] can be described thus: Drug metabolism in monkey hepatocytes assessed as formation of 5-(4-((6-hydroxy-1-methyl-1H-benzo[d]imidazol-2-yl)methoxy)benzyl)thiazolidine-2,4-dione at 30 uM after 3 hrs by radio-HPLC/LC-MS/MS analysis in presence of NADPH-generating system and NADPH-generating system/SAM. Conditions: cynomolgus monkey.
Another data set addresses T3, Cytochrome P450 1A2 (Homo sapiens, UniProt P05177).
T3 sequence (P05177 whole entry): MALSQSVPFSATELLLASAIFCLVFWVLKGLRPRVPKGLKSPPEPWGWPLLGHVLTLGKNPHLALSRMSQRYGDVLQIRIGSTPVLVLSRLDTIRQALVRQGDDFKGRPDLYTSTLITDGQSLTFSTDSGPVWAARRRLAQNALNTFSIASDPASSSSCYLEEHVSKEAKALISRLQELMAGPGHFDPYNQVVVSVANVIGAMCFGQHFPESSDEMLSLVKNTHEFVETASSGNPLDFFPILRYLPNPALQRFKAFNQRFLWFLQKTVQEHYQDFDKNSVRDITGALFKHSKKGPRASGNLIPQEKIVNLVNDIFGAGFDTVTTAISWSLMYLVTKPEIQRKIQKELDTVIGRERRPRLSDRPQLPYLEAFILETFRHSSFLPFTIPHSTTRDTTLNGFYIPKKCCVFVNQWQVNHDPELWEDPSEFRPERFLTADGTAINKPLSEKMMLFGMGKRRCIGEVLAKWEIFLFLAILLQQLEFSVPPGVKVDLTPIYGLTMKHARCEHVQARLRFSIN
Briefly: Activity of human CYP1A2 expressed in microsomes isolated from baculovirus infected insect cell assessed as enzyme-mediated compound formation treated with [14C]-rivoglitazone at 20 uM after 2 hrs by radio-HPLC/LC-MS/MS analysis in presence of NADPH-generating system. Type of data set: ADME. The method, boiled down:
as §1

T1 sequence (P33261 whole entry): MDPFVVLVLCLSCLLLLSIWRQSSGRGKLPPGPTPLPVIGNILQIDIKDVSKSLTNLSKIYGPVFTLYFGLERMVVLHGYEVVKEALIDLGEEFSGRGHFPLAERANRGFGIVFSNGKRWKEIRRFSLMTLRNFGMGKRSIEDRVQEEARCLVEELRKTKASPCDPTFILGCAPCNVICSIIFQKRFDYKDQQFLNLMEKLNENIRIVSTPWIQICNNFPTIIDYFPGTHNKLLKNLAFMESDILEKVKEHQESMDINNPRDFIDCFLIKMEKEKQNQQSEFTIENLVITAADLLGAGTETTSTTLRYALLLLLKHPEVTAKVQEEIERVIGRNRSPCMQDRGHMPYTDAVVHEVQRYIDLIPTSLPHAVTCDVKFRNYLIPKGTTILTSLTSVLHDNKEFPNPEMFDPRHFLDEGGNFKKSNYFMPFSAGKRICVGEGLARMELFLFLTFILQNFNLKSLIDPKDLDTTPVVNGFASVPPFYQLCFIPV

With `COc1ccc2nc(COc3ccc(C[14CH]4SC(=O)NC4=O)cc3)n(C)c2c1.Cl` (racemic), the Drug metabolism entry in the data set on Liver microsome was “metabolite_detected”; in data set [1], “metabolite_detected”; in data set [2], “metabolite_detected”; on Cytochrome P450 2C9, “metabolite_detected”; on Cytochrome P450 2C19 [3] it was “metabolite_detected”; at Cytochrome P450 2D6 it was “metabolite_not_detected”. The values for the Drug metabolism result (on Cytochrome P450 2C19 [4]; in [5]; in data set [6]) were “metabolite_not_detected”, “metabolite_not_detected” and “metabolite_detected”, respectively.

Take `COc1ccc2nc(COc3ccc(CC(S)C(=O)O)cc3)n(C)c2c1` (stereo not given): the Drug metabolism result on Cytochrome P450 1A2 is recorded as “metabolite_detected”.
